Assay results as given in ChEMBL document CHEMBL1177719 (J Med Chem, 2010).
Active and inactive are the calls of the source. The rule behind the calls is not given here.

Legend:
[1] = biological target: NAD(P)H dehydrogenase [quinone] 1 (Mus musculus) (UniProt Q64669); assay: Induction of quinone reductase 1 in mouse Hepa 1c1c7 cells assessed as drug level required to double enzyme activity by MTT assay
[2] = biological target: T1, Nitric oxide synthase, inducible (Mus musculus) (UniProt P29477); assay: Inhibition of iNOS-mediated nitric oxide production in mouse RAW 264.7 cells at 34 uM pretreated 30 mins measured after 20 hrs by Griess reaction method relative to control; type: cell-based
T1 sequence (whole entry): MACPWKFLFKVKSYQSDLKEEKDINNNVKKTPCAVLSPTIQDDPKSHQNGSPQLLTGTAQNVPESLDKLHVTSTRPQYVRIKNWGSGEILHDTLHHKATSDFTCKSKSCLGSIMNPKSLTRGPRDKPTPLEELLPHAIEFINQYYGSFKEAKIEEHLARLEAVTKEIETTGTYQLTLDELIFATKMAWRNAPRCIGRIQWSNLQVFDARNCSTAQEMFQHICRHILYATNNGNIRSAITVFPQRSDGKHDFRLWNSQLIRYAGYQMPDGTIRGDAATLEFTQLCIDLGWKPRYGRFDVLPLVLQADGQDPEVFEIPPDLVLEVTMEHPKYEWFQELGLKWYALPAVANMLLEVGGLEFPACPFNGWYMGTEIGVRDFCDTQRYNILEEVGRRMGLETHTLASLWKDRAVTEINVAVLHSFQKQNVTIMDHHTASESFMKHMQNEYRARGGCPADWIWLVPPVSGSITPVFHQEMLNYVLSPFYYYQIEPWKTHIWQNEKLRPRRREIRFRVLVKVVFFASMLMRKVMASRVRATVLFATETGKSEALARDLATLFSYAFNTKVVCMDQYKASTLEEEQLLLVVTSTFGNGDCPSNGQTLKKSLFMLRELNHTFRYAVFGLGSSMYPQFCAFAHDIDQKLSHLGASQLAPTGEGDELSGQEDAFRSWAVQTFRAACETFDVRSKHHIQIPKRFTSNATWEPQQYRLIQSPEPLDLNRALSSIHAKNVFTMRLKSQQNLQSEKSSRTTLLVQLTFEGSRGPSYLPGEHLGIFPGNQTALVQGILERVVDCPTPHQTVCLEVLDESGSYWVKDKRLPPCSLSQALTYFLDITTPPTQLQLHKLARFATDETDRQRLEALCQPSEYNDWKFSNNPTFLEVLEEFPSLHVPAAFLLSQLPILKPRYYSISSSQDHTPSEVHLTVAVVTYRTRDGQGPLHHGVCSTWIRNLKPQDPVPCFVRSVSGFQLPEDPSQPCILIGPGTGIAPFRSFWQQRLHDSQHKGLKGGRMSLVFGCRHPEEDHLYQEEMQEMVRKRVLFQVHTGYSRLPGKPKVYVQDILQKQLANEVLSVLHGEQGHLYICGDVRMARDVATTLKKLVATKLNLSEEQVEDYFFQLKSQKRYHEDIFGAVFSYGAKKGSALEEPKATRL
Procedure, shortened: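 RAW 264.7 macrophages seeded at 1 × 10⁵ cells/well for 24 h. Compounds in phenol red-free DMEM added 30 min before LPS (1 μg/mL), then 20 h further incubation. Nitrite in medium measured by Griess reagent at 540 nm against a sodium nitrite standard curve; inhibition at 34 μM.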

HEK293 [3] = assay: Inhibition of TNF-alpha-induced NF-kappaB activity expressed in HEK293 cells at 34 uM after 48 hrs by luciferase reporter gene assay relative to control; type: cell-based
Procedure, shortened: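 Stably transfected 293 cells carrying an NFκB response element–luciferase reporter, exposed to TNFα plus compound for 48 h, then assayed for luciferase. Activity expressed as % of TNFα-treated control. IC₅₀ from five serial dilutions, mean of two experiments.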

[4] = biological target: T2, Prostaglandin G/H synthase 1 (Ovis aries) (UniProt P05979); assay: Inhibition of sheep seminal vesicles COX1 assessed as PGE2 production at 34 uM after 10 mins by ELISA relative to control
T2 sequence (whole entry): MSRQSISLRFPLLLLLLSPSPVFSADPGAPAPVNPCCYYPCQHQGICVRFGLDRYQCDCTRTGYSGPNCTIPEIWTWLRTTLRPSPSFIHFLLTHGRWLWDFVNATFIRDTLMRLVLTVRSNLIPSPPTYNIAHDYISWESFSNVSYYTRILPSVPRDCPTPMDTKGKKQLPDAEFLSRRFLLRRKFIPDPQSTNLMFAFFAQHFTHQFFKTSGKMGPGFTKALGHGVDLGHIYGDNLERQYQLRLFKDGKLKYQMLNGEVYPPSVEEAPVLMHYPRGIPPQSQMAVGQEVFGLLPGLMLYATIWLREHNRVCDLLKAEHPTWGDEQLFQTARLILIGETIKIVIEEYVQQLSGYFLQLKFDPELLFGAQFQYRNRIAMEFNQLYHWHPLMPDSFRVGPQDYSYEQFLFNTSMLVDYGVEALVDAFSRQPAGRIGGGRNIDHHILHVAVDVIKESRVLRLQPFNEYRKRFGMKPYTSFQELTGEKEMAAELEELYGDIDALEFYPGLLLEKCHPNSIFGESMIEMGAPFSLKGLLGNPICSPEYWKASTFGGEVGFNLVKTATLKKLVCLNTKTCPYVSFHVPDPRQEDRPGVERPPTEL
Procedure, shortened: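 Sheep seminal vesicle COX-1; reaction started with arachidonic acid, 10 min at room temperature, stopped with 27.8 μM indomethacin. PGE₂ quantified by competitive ELISA (PGE₂-acetylcholinesterase tracer, Ellman's reagent, 412 nm) against a PGE₂ standard curve. Result as % of solvent control; IC₅₀ from dose-response curves.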

[5] = biological target: T1, Nitric oxide synthase, inducible (Mus musculus); assay: Inhibition of iNOS-mediated nitric oxide production in LPS-stimulated mouse RAW 264.7 cells at 34 uM pretreated 30 mins before LPS challenge measured after 20 hrs by Griess reaction method relative to control; type: cell-based
RAW264.7 = assay: Inhibition of LPS-induced COX2 expression in mouse RAW264.7 cells at 34 uM treated 15 mins before LPS challenge measured after 18 hrs by immunoblotting; type: functional, cell-based
Procedure, shortened: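 RAW 264.7 cells pretreated with samples 15 min, then LPS 1 μg/mL for 18 h. Lysates (30 μg protein) run on 8% SDS-PAGE, transferred to PVDF, probed with primary and HRP secondary antibodies, ECL detection. β-actin internal control; band density quantified relative to the LPS-only control; duplicate experiment.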

HEK293 [6] = assay: Cytotoxicity against human HEK293 cells at 34 uM; type: cell-based; details: hek293, 34 µM
[7] = Antioxidant activity assessed as DPPH scavenging activity at 340 uM after 30 mins; type: functional
KB = assay: Cytotoxicity against human KB cells assessed as cell survival at 20 ug/ml after 72 hrs by sulforhodamine B method; type: functional; details: read-out: Activity
Procedure, shortened: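 Sulforhodamine B assay. KB or MCF7 cells plated with samples and held 72 h at 37 °C, 5% CO₂. Fixed 1 h in 10% trichloroacetic acid, stained with 0.4% SRB in 1% acetic acid, dye taken up in 10 mM Tris.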

[8] = Antioxidant activity assessed as nitric oxide scavenging activity at 60 uM; type: functional
Procedure, shortened: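 Compounds diluted tenfold in PBS and incubated with sodium nitroprusside (final compound 60 μM, SNP 5 mM) for 3 h at room temperature. Nitrite measured by Griess reagent, absorbance 540 nm. % inhibition given as average of triplicates ± standard deviation.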

Sequence of NAD(P)H dehydrogenase [quinone] 1 (Mus musculus) (Q64669 whole entry): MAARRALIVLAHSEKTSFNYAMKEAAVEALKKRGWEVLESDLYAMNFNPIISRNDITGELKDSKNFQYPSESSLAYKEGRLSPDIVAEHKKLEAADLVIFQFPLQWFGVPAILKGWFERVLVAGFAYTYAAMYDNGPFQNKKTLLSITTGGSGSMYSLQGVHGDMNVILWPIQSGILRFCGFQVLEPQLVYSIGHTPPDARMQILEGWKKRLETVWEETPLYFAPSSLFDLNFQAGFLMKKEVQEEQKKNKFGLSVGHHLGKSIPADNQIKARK

## O=S(=O)([O-])Oc1ccc(/C=C/c2cc(OS(=O)(=O)[O-])cc(OS(=O)(=O)[O-])c2)cc1.[K+].[K+].[K+]
[1]
  CD: > 11.7 µM
[2]
  Activity: inactive
HEK293 [3]
  inhibition: 36.7%
[4]
  inhibition: 37.8%
[5]
  inhibition: 24.8%
RAW264.7
  inhibition: inactive
HEK293 [6]
  Activity: Non-toxic
[7]
  inhibition: 0.4%
KB
  viability at 20 µg/mL: 78.1%
[8]
  Activity: 1.6%

## O=S(=O)([O-])Oc1ccc(/C=C/c2cc(O)cc(O)c2)cc1.[K+]
[1]
  CD: > 6.9 µM
[2]
  Activity: inactive
HEK293 [3]
  inhibition: 64%
[4]
  inhibition: 63.2%
[5]
  inhibition: 56.8%
RAW264.7
  inhibition: inactive
HEK293 [6]
  Activity: Non-toxic
[7]
  inhibition: 42.8%
KB
  viability at 20 µg/mL: 108%
[8]
  Activity: 10.3%

## O=S(=O)([O-])Oc1cc(O)cc(/C=C/c2ccc(O)cc2)c1.[K+]
[1]
  CD: 2.6 µM
[2]
  Activity: inactive
HEK293 [3]
  inhibition: 33%
[4]
  inhibition: 74.3%
[5]
  inhibition: 41%
RAW264.7
  inhibition: inactive
HEK293 [6]
  Activity: Non-toxic
[7]
  inhibition: 68%
KB
  viability at 20 µg/mL: 70.3%
[8]
  Activity: 24.7%

## O=S(=O)([O-])Oc1cc(/C=C/c2ccc(O)cc2)cc(OS(=O)(=O)[O-])c1.[K+].[K+]
[1]
  CD: > 10.1 µM
[2]
  Activity: inactive
HEK293 [3]
  inhibition: 42.5%
[4]
  inhibition: 30.9%
[5]
  inhibition: 4.8%
RAW264.7
  inhibition: inactive
HEK293 [6]
  Activity: Non-toxic
[7]
  inhibition: 14.5%
KB
  viability at 20 µg/mL: 84.2%
[8]
  Activity: 1.2%
